# Only some compounds are listed: those with a hit (about 4% of all), similar ones and a draw of the others.
# KCNQ1 act = potentiators or activators of KCNQ1 channel, primary screen, cell-based, thallium flux, high-throughput. B-score at 10 µM. Potassium voltage-gated channel subfamily KQT member 1 (Homo sapiens), P51787. CHO-K1 KCNQ1, thallium flux FluxOR fluorescence; hits give high values. 310,000 tested, 0.35% active;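 active = fluorescence ratio B-score, a plate-corrected score, at least three library SD, with initial intensity B-score within 5 SD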
#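 Assay system: CHO-K1 cells stably expressing KCNQ1. Medium: assay buffer for compound exposure, DMSO matched across wells. Timing: 37 °C overnight plating, 90-min dark dye load, 20-min compound pretreatment. Signal: kinetic FluxOR fluorescence, 10 s baseline plus 110 s post-stimulus.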
# PHOSPHO1 inh = PubChem AID 1565; Phosphoethanolamine/phosphocholine phosphatase (Homo sapiens), Q8TCT1; recombinant PHOSPHO1, absorbance phosphatase assay; inhibition, % at 13.3 µM; 290,000 tested, 1.1% active; in the data active = inhibition above about 60%
# KCNK3 block = human KCNK3 channel inhibitors, primary screen, CHO cells, FluxOR thallium flux, B-score | FluxOR fluorescence; hits give low values | B-score at 10 µM | 340,000 tested, 0.84% active | AID 602410, 2012;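 active = B-score under library mean minus 4 SD, starting fluorescence ratio at most library mean plus 5 SD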;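 also: more negative B-score means stronger inhibition of thallium flux through KCNK3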
# KCNQ1 block = inhibitors of human KCNQ1 channel, primary screen, cell-based, thallium flux, high-throughput; Potassium voltage-gated channel subfamily KQT member 1 (Homo sapiens), P51787; CHO-K1 KCNQ1, FluxOR thallium flux fluorescence; hits give high values; B-score at 10 µM; 310,000 tested, 1.3% active; AID 2642, 2010;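 active = compounds whose thallium flux B-score, printed positive for inhibition, exceeds three library SD while starting fluorescence stays within three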;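 also: channel opened by potassium depolarization with thallium stimulus after 20 min compound exposure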
# hERG protect = hERG rescue from dofetilide block, primary screen, cell-based, CHO-hERG, FluxOR thallium flux, dofetilide IC70; Voltage-gated inwardly rectifying potassium channel KCNH2 (Homo sapiens), Q12809; dofetilide IC70 present; activation (rescue from dofetilide block), less the hit threshold, % at 10 µM; 310,000 tested, 0.51% active; AID 1511, 2009;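 active = activation above the mean of controls blocked by dofetilide plus 5 SD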;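 also: thallium influx through hERG after potassium depolarization seen as dye fluorescence rise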
# KCNK9 inh = KCNK9 potassium channel inhibitors, primary screen, HEK293 cells, thallium flux; FluxOR thallium flux fluorescence; hits give low values; B-score at 10 µM; 310,000 tested, 1.2% active; AID 488922, 2010;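 active = ratio B-score over 3 SD below the library mean, with starting fluorescence within 5 SD of its mean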;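 also: negative B-score means less thallium flux so channel inhibition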
# KCNK9 block conf = KCNK9 potassium channel inhibitors, confirmation, HEK293 cells, thallium flux, duplicate; shares compounds with KCNK9 inh; FluxOR thallium flux fluorescence; inhibition, % at 10 µM; 4,900 tested, 43% active;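 active = thallium signal inhibited by more than 5 SD of the compound-free buffer control wells, on both duplicate plates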
# Kir2-1 spec = mouse Kir2.1 channel inhibition, confirmation, selectivity assay for KCNK9 modulator project, cell-based, HEK293, thallium flux. 4,900 tested, 4% active. inhibition, % at 10 µM. AID 492993, 2010. shares compounds with KCNK9 inh. Kir2.1 cells, FluxOR thallium flux fluorescence;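 active = thallium signal drop more than 5 SD beyond the mean of the no-compound control wells, seen in both duplicate plates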;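 also: signal is fluorescence rise after thallium addition divided by baseline fluorescence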
# Target sequence (P35561 whole entry, looked up): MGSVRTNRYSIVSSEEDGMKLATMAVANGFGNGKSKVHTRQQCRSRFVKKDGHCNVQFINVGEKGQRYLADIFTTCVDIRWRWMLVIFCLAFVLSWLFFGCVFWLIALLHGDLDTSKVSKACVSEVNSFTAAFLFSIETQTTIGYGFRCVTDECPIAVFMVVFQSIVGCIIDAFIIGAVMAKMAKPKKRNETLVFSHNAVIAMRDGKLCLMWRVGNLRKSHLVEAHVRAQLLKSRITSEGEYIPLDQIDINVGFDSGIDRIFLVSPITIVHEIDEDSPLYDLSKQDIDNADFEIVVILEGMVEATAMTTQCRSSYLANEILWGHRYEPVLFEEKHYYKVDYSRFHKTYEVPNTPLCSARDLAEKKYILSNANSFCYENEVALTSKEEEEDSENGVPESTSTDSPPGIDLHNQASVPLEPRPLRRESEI
# KCNK9 uninduced = thallium flux in non-induced HEK293 cells, confirmation, counter-screen for KCNK9 inhibitor project, cell-based, second counter screen, non-induced KCNK9-HEK293 | shares compounds with KCNK9 inh | FluxOR thallium flux | inhibition, % at 10 µM | 4,900 tested, 40% active | AID 492997, 2010;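 active = thallium signal drop beyond 5 SD of the untreated control mean, on both duplicate plates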
# A number is an active result; - = inactive; . = not tested or not shown.
SMILES,KCNQ1 act,PHOSPHO1 inh,KCNK3 block,KCNQ1 block,hERG protect,KCNK9 inh,KCNK9 block conf,Kir2-1 spec,KCNK9 uninduced
Cc1ccc(NC(=O)c2cccc(OC(F)F)c2)c(OC(F)F)c1,-,-,-,-,-,-8.7,54%,-,35%
COC(=O)c1ccc(CN2C(=O)NC3(CCCc4ccccc43)C2=O)o1 (configuration not stated),-,-,-,-,-,-,.,.,.
NC(=O)C(c1ccccc1)C1CCCC1 (configuration not stated),-,-,-,-,-,-,.,.,.
COc1ccccc1Oc1ccc(N/C=C/C(=O)c2ccc(C)o2)cc1,-,-,-,-,-,-,-,-,-
CCc1ccccc1NC(=S)NCCSc1ccc(Cl)cc1,-,-,-,-,-,-,.,.,.
O=[N+]([O-])c1cc(-n2cnnn2)ccc1N1CCC(Cc2ccccc2)CC1,-,-,-,-,-,-,.,.,.
CCOC(=O)c1c(NC(=O)CSc2c[nH]c3ccccc23)sc2c1CCCC2,-,-,-,-,-,-,-,-,-
Cc1ccc2nc(SCC(=O)NC3CCCC3)nc(=O)n2c1,-,.,-,-,-,-,.,.,.
Cc1cc(C)c(OCC(=O)Nc2ccccc2N2CCOCC2)c(C)c1,-,-,-10,-,-,-10,-,-,48%
CCC(C)N1CCNCC1 (configuration not stated),-,-,-,-,-,-,.,.,.
CCCCOn1c(C)c(C(=O)OCC)c2c3nonc3ccc21,-,.,-,-,-,-8.4,33%,-,32%
COc1c(CC=C(C)C)cc(C2CC(=O)c3c(O)cc(O)cc3O2)c(CC=C(C)C)c1O (configuration not stated),-,.,.,-,-,-10.5,67.0%,-,50.0%
CCN(CC)S(=O)(=O)c1ccc(O)c(C(=O)OCC(=O)Nc2cc(C)c(C)cc2[N+](=O)[O-])c1,-,-,-,-,-,-11,32%,-,26%
CCOc1ccc(NC(=O)CSc2nccn2C)cc1,-,-,-,-,-,-,.,.,.
COC(=O)COc1ccc(S(=O)(=O)Nc2ccc3c(c2)OCO3)cc1,-,-,-,-,-,-,.,.,.
CC1SCC(NC(=O)c2ccccc2Cl)CS1 (configuration not stated),-,-,-,-,-,-,.,.,.
c1ccc(C2CCCN(Cc3nc(CC4CC4)no3)CC2)cc1 (configuration not stated),-,-,-,-,-,-,-,-,-
CCC1(CC)Cc2ccccc2C(=O)N1,-,-,-,-,-,-,.,.,.
O=C1CS/C(=N\C(=O)N2c3ccccc3Sc3ccccc32)N1,-,-,-,-,-,-,.,.,.
CC12COC3(C(=O)Nc4ccc5ccccc5c4)CC1CCC32C (configuration not stated),-,-,-,-,-,-,-,-,-
Cn1c(CC(=O)Nc2ccc(Cl)c(Cl)c2)nnc1SCC(=O)N1CCN(c2ccccc2)CC1,-,-,-,-,-,-,.,.,.
Cc1cccc(C(=O)NC(C)c2ccc(-n3ccnc3)cc2)c1C (configuration not stated),-,-,-,-,-,-,.,.,.
Cc1ccc(N(C)C(=O)c2ccc3c(Cl)c4c(nc3c2)CCC4)cc1C,-,-,-,-,-,-,-,-,-
NC(=S)N=Nc1c(O)[nH]c2ccccc12,-,-,-,-,-,-,.,.,.
CC(C(=O)Nc1ccc(Cl)cc1)N(C)Cc1cccs1 (configuration not stated),-,-,-,-,-,-11,56%,-,25%
SMILES,KCNQ1 act,PHOSPHO1 inh,KCNK3 block,KCNQ1 block,hERG protect,KCNK9 inh,KCNK9 block conf,Kir2-1 spec,KCNK9 uninduced
O=C(OCC#CCSc1nnc(-c2ccc(Br)cc2)o1)c1cccs1,-,-,-,-,-,-12,-,-,40%
COc1ccc(CCCc2nnc(SCC(=O)Nc3cccc(C)c3)o2)cc1,-,-,-,-,-,-,-,-,-
Cc1ccccc1NC(=O)COC(=O)c1c(-c2ccccc2)noc1C,.,.,-,.,.,.,.,.,.
CCOc1ccc(-c2nnc3ccc(SCC(=O)Nc4nc5ccc(C)cc5s4)nn23)cc1,-,-,-,-,-,-11,70%,-,-
CCN1CCN(C(c2ccc(OC)cc2)c2nnnn2Cc2ccc3c(c2)OCO3)CC1 (configuration not stated),-,-,-,-,-,-,.,.,.
Cc1ccc(C(=O)CSc2nc(N)cc(=O)[nH]2)cc1,-,-,-,-,-,-,.,.,.
Cc1cc(=O)oc2c(C)c(OCC(=O)NC3CCN(Cc4ccccc4)CC3)ccc12,-,-,-,-,-,-,.,.,.
CCSc1nc2c(sc3ccccc32)c(=O)n1C(C)C,13,-,-,-,6.1,-11,46%,-,-
CC(C)(C)n1nnnc1C(c1ccc(F)cc1)N(Cc1ccc(F)cc1)Cc1ccco1 (configuration not stated),-,-,-,7,-,-15,71.5%,-,40.0%
NC(=O)C1CCN(C(=O)c2cccc(S(=O)(=O)N3CCCC3)c2)CC1,.,.,-,.,.,.,.,.,.
C[C@@H]1CCC(=O)N(CC[C@H](Oc2ccccc2)c2ccccc2)CC1,-,-,-,-,-,-15,74%,-,36%
Cc1ccc(CN(C)C(=O)c2c(C)nn(-c3ccccc3)c2C)cc1,-,-,-,-,-,-,-,-,-
COc1ccc(/C=C/C(=O)c2ccccc2)cc1COc1ccc(F)cc1,-,-,-,-,-,-13,70%,28%,55%
CCOC(=O)CC1C(=O)NCCN1Cc1cccc(OC)c1 (configuration not stated),-,-,-,-,-,-,.,.,.
COc1cc(Cl)c(C)cc1NC(=O)CSc1ccc(C)cc1,-,-,-,-,-,-,.,.,.
